Reference: ChEMBL document CHEMBL4382256, “Design and Synthesis of Marine Phidianidine Derivatives as Potential Immunosuppressive Agents” (J Med Chem, 2018)
The source made the active and inactive calls. No cut-off for these calls is given here.

Tests used:
[1] = Cytotoxicity against BALB/c mouse splenocytes after 48 hrs by CCK-8 assay; format: cell-based, Splenocyte
Procedure, shortened: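 Fresh female BALB/c splenocytes (1×10^6 cells), RBC-depleted with ammonium chloride, cultured in triplicate in RPMI 1640/10% FBS with penicillin/streptomycin at 37 °C, 5% CO2 for 48 h with or without compound (DMSO stock diluted in medium). CCK-8 added, 6-8 h further incubation, absorbance 450 nm (570 nm calibration). CC50 from log(inhibitor) vs normalized response non-linear fit.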

Splenocyte [2] = assay: (§1) Immunosuppressive activity in BALB/c mouse splenocytes assessed as inhibition of concanavalin A stimulated T-cell proliferation by measuring [3H]-thymidine uptake preincubated for 48 hrs followed by concanavalin A stimulation and [3H]-thymidine addition for 8 hrs measured after 48 hrs by beta-scintillation counting analysis; format: functional, cell-based
Procedure, shortened: (§2)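 Female BALB/c splenocytes (5×10^5 cells), triplicate, with or without compound, stimulated with Con A 5 μg/ml (T cells) or LPS (E. coli 055:B5) 10 μg/ml (B cells). Culture 48 h at 37 °C, 5% CO2. Pulsed 8 h with 0.5 μCi/well [3H]thymidine, harvested to glass fiber filters, beta scintillation counted. IC50 from log(inhibitor) vs normalized response non-linear fit.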

Splenocyte [3] = assay: as §1, with “LPS-stimulated B-cell” for “concanavalin A stimulated T-cell”, “LPS” for “concanavalin A”; format: functional, cell-based; procedure, shortened: as §2
Splenocyte [4] = assay: as §1, with “uptake at 50 uM” for “uptake”; format: functional, cell-based
Procedure, shortened: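 Female BALB/c splenocytes (5×10^5 cells), triplicate, compound at 50 μM, Con A 5 μg/ml stimulation, 48 h at 37 °C, 5% CO2. Pulsed 8 h with 0.5 μCi/well [3H]thymidine, harvested to glass fiber filters, counted by beta scintillation.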

Mus musculus [5] = species: Mus musculus; assay: Immunosuppressive activity in BALB/c mouse CD4-positive T cells assessed as inhibition of anti-CD3/CD28 stimulated cell proliferation at 1 to 10 uM after 48 hrs by [3H]-thymidine uptake assay; format: functional
Procedure, shortened: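 CD4+ T cells isolated from BALB/c spleen by immunomagnetic negative selection (purity >98%). 4×10^5 cells/well on plate-coated anti-CD3 (5 μg/ml) plus anti-CD28 (2 μg/ml), with or without compound at 10, 3 and 1 μM, for 48 h. Proliferation read by 0.5 μCi/well [3H]thymidine pulse.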

Mus musculus [6] = species: Mus musculus; assay: Immunosuppressive activity in BALB/c mouse CD4-positive T cells assessed as decrease in anti-CD3/CD28 stimulated IL-2 production at 1 to 10 uM after 24 hrs by ELISA; format: functional
Procedure, shortened: (§3)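 Purified splenic CD4+ T cells (negative selection, >98% pure) stimulated with anti-CD3 (5 μg/ml) plus anti-CD28 (2 μg/ml), with or without compound at 10, 3 and 1 μM, for 24 h. Supernatant IL-2 and IFN-γ measured by mouse ELISA kits.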

Mus musculus [7] = species: Mus musculus; assay: Immunosuppressive activity in BALB/c mouse CD4-positive T cells assessed as decrease in anti-CD3/CD28 stimulated IFN-gamma production at 1 to 10 uM after 24 hrs by ELISA; format: functional; procedure, shortened: as §3
[8] = Immunosuppressive activity in BALB/c mouse CD4-positive T cells assessed as anti-CD3/CD28 stimulated CD25 expression at 10 uM by phycoerythrin staining-based flow cytometric analysis (reference value: 52.5%); format: functional
Procedure, shortened: (§4)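 Purified splenic CD4+ T cells stimulated with anti-CD3 (5 μg/ml) plus anti-CD28 (2 μg/ml) with or without compound at 10, 3 or 1 μM. Cells washed in PBS, stained with fixable viability dye eFluor 780 for 30 min at 4 °C, Fc-blocked with anti-CD16/CD32, stained with PE-CD25. CD25+ percentage read by flow cytometry.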

[9] = Immunosuppressive activity in BALB/c mouse CD4-positive T cells assessed as anti-CD3/CD28 stimulated CD25 expression at 3 uM by phycoerythrin staining-based flow cytometric analysis (reference value: 52.5%); format: functional; procedure, shortened: as §4
[10] = Immunosuppressive activity in BALB/c mouse CD4-positive T cells assessed as anti-CD3/CD28 stimulated CD25 expression at 1 uM by phycoerythrin staining-based flow cytometric analysis (reference value: 52.5%); format: functional; procedure, shortened: as §4
Mus musculus [11] = species: Mus musculus; assay: Immunosuppressive activity in BALB/c mouse CD19-positive B cells assessed as inhibition of anti-IgM/CD40 stimulated cell proliferation at 1 to 10 uM after 48 hrs by [3H]-thymidine uptake assay; format: functional
Procedure, shortened: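 CD19+ B cells purified from BALB/c spleen by negative selection (purity >98%). Stimulated with F(ab')2 anti-mouse IgM (10 μg/ml) plus hamster anti-mouse CD40 (1 μg/ml), with or without compound at 10, 3 and 1 μM, 48 h. Proliferation by 0.5 μCi/well [3H]thymidine pulse.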

Mus musculus [12] = species: Mus musculus; assay: Immunosuppressive activity in BALB/c mouse CD19-positive B cells assessed as decrease in anti-IgM/CD40 stimulated IL-6 levels at 1 to 10 uM after 24 hrs by ELISA; format: functional
Procedure, shortened: (§5)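 Purified splenic CD19+ B cells (negative selection, >98% pure) stimulated with F(ab')2 anti-IgM (10 μg/ml) plus anti-CD40 (1 μg/ml), with or without compound at 10, 3 and 1 μM, 24 h. Supernatant IL-6 and IL-10 measured by mouse ELISA kits.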

Mus musculus [13] = species: Mus musculus; assay: Immunosuppressive activity in BALB/c mouse CD19-positive B cells assessed as increase in anti-IgM/CD40 stimulated IL-10 levels at 1 to 10 uM after 24 hrs by ELISA; format: functional; procedure, shortened: as §5
[14] = Immunosuppressive activity in BALB/c mouse CD19-positive B cells assessed as inhibition of anti-IgM/CD40 -induced decrease in IgD expression by measuring mean fluorescence intensity at 10 uM by allophycocyanin staining-based flow cytometric analysis (reference value: 5084); format: functional
[15] = Immunosuppressive activity in BALB/c mouse CD19-positive B cells assessed as inhibition of anti-IgM/CD40 -induced decrease in IgD expression by measuring mean fluorescence intensity at 3 uM by allophycocyanin staining-based flow cytometric analysis (reference value: 5084); format: functional
[16] = Immunosuppressive activity in BALB/c mouse CD19-positive B cells assessed as inhibition of anti-IgM/CD40 -induced decrease in IgD expression by measuring mean fluorescence intensity at 1 uM by allophycocyanin staining-based flow cytometric analysis (reference value: 5084); format: functional

SMILES | CC50 at 48 h [1] [µM] | IC50 (Splenocyte [2]) [µM] | IC50 (Splenocyte [3]) [µM] | further results
CCCCc1ccc(-c2nc(-c3cc(OC)c(OC)c(OC)c3)no2)cc1 | 21.2 | > 50 | 36.2 | 
COc1cc(-c2noc(-c3ccc(NC(=O)OC(C)(C)C)cc3)n2)cc(OC)c1OC | 9.2 | 1.6 | 2.2 | 
CCCCc1ccc(-c2nc(Cc3c[nH]c4ccccc34)no2)cc1 | 8.2 | 11.2 | 9.8 | 
COc1cc(OC)cc(-c2nc(Cc3c[nH]c4ccccc34)no2)c1 | > 50 | > 50 | 13.9 | 
Fc1ccc(-c2noc(Cc3c[nH]c4ccccc34)n2)cc1 | 13.6 | 5.4 | 13.6 | 
N=C(N)NCCNc1noc(Cc2c[nH]c3ccccc23)n1 |  |  |  | inhibition (Splenocyte [4]): inactive
CCCCCCc1ccc(-c2nc(-c3cc(OC)c(OC)c(OC)c3)no2)cc1 | 25 | 23.8 | 22.9 | 
CCCCc1nc(Cc2c[nH]c3ccccc23)no1 | > 50 | > 50 | > 50 | 
COc1ccccc1-c1nc(Cc2c[nH]c3ccccc23)no1 | 42.2 | 16.7 | 11.1 | 
N=C(N)NCCCCCNc1noc(Cc2c[nH]c3ccccc23)n1 |  |  |  | inhibition (Splenocyte [4]): inactive
COc1cc(-c2noc(-c3ccccc3)n2)cc(OC)c1OC | > 50 | > 50 | > 50 | 
COc1cc(-c2noc(C3CC4(C3)CC(F)(F)C4)n2)cc(OC)c1OC | 28.5 | 5.2 | 5.6 | 
COc1cc(-c2noc(C34CC5CC(CC(C5)C3)C4)n2)cc(OC)c1OC | 26.5 | 2.7 | 18.8 | 
COc1cccc(-c2nc(Cc3c[nH]c4ccccc34)no2)c1 | 18.4 | 18.5 | 11.1 | 
COc1cc(-c2noc(-c3cc(OC)c(OC)c(OC)c3)n2)cc(OC)c1OC | > 50 | 5.5 | > 50 | 
COc1cc(-c2noc(C34CCC(N)(CC3)CC4)n2)cc(OC)c1OC | 25.8 | 4.8 | 4.1 | 
COc1cc(-c2nc(Cc3c[nH]c4ccccc34)no2)cc(OC)c1OC | > 50 | 11 | 3.1 | inhibition (Mus musculus [5]): Active; Activity (Mus musculus [6]): Active; Activity (Mus musculus [7]): Active; Activity [8]: 22%; Activity [9]: 48.6%; Activity [10]: 50.3%; Activity (Mus musculus [11]): Active; Activity (Mus musculus [12]): Active; Activity (Mus musculus [13]): Active; Flu intensity [14]: 6814; Flu intensity [15]: 6134; Flu intensity [16]: 5640
COc1cc(-c2noc(Cc3c[nH]c4ccccc34)n2)cc(OC)c1OC | > 50 | > 50 | 2.8 | 

SMILES | CC50 at 48 h [1] [µM] | IC50 (Splenocyte [2]) [µM] | IC50 (Splenocyte [3]) [µM] | further results
Fc1ccccc1-c1nc(Cc2c[nH]c3ccccc23)no1 | > 50 | > 50 | > 50 | 
COc1ccc(-c2nc(Cc3c[nH]c4ccccc34)no2)c(OC)c1 | 9.3 | 8.6 | 4.7 | 
COc1ccc(Br)c(-c2nc(Cc3c[nH]c4ccccc34)no2)c1 | 33.6 | 13.3 | 6.9 | 
COc1cc(C(=O)O/N=C(\N)Cc2c[nH]c3ccccc23)cc(OC)c1OC | 10.1 | 11.9 | 6.8 | 
CCc1ccc(-c2nc(-c3cc(OC)c(OC)c(OC)c3)no2)cc1 | 31.3 | > 50 | > 50 | 
O=[N+]([O-])c1ccc(-c2noc(Cc3c[nH]c4ccccc34)n2)cc1 | > 50 | > 50 | > 50 | 
Clc1ccc(-c2noc(Cc3c[nH]c4ccccc34)n2)cc1 | 42.8 | 22.6 | > 50 | 
COc1cc(-c2noc(-c3ccc(N)cc3)n2)cc(OC)c1OC | > 50 | 0.8 | 1.7 | inhibition (Mus musculus [5]): Active; Activity (Mus musculus [6]): Active; Activity (Mus musculus [7]): Active; Activity [8]: 19%; Activity [9]: 38.3%; Activity [10]: 52.2%; Activity (Mus musculus [11]): Active; Activity (Mus musculus [12]): Active; Activity (Mus musculus [13]): Active; Flu intensity [14]: 6995; Flu intensity [15]: 6866; Flu intensity [16]: 5281
COc1ccc(-c2nc(Cc3c[nH]c4ccccc34)no2)cc1 | > 50 | > 50 | > 50 | 
Fc1ccc(-c2nc(Cc3c[nH]c4ccccc34)no2)c(C(F)(F)F)c1 | 40.6 | 15.7 | 9.7 | 
N=C(N)NCCCCNc1noc(Cc2c[nH]c3ccccc23)n1 |  |  |  | inhibition (Splenocyte [4]): inactive
COc1cc(-c2noc(-c3cccc(N)c3)n2)cc(OC)c1OC | 8.2 | 7 | 5.5 | 
CCc1ccc(-c2noc(Cc3c[nH]c4ccccc34)n2)cc1 | 24.4 | 7.5 | 13.9 | 
COc1cc(-c2noc(C34CCC(NC(=O)OC(C)(C)C)(CC3)CC4)n2)cc(OC)c1OC | 12.7 | 2.5 | 3.6 | 
COc1cc(/C(N)=N/OC(=O)Cc2c[nH]c3ccccc23)cc(OC)c1OC | 37.3 | 19.5 | 10.4 | 
COc1ccc(OC)c(-c2nc(Cc3c[nH]c4ccccc34)no2)c1 | > 50 | > 50 | 8.4 | 
c1ccc(-c2noc(Cc3c[nH]c4ccccc34)n2)cc1 | > 50 | > 50 | > 50 | 
